Measurements taken from PubChem BioAssay AID719 (SRMLSC, 2007).
Hit rate of the full screen: of about 85,000 compounds, about 940 (1.1%) were called active. The list comes from a sample in which actives are over-represented; it also holds similar structures and randomly drawn compounds. A number with no mark means an inactive call.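 How the source made its calls: active means viability at or below 50% in the single dose screen; inactive means viability above 50%.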

test: antiproliferative effect on LL 47 fibroblasts – human, LL 47 cells, CellTiter-Glo luminescence, primary screen (AID 719); details: LL 47 human lung fibroblast viability, ATP luminescence; at 10 µM; stronger effect = lower value;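 further: compound exposure lasted 72 h before the ATP readout; 100% = median luminescence of untreated cell-only wells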
In short: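 test system = LL 47 human lung fibroblasts | amount = 1,150 fibroblasts seeded per well | medium = 15% FBS in IMEM | times = overnight cell rest, 72 h compound treatment at 37 °C | measured by = CellTiter-Glo luminescence measuring cellular ATP | read-out = viability percentage against median untreated-cell control | benchmarks = cell-only wells, no compound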

Row | Structure (SMILES) | viability
1 | CCC(C(=O)NCc1ccc(OC)cc1)n1nc(C)n2c(cc3occc32)c1=O (stereo not given) | 95.5%
2 | CCOC(=O)c1sc(NC(=O)c2ccncc2)nc1C | 98.9%
3 | CCCc1nc(NCc2ccc3c(c2)OCO3)c2nnn(Cc3ccccc3Cl)c2n1 | 23.2% (active)
4 | COc1ccc(C2CC(c3cccs3)=Nc3ccccc3S2)cc1OC (stereo not given) | 93.6%
5 | N#CC1=C(N)N(c2ccccc2)C2=C(C(=O)CCC2)C1c1ccccc1 (stereo not given) | 93.1%
6 | CCc1ccc2c(c1)C1(NN=C(c3ccccc3)S1)C(=O)N2 (stereo not given) | 32.1% (active)
7 | OC(CNCC1CCCO1)Cn1c2ccc(Br)cc2c2cc(Br)ccc21 (stereo not given) | 2.96% (active)
8 | CCCn1nnc2sc3c(c2c1=O)CCC(C)C3 (stereo not given) | 88.2%
9 | Cc1cc(C)cc(N(CC(=O)N2CC=C(c3ccccc3)CC2)S(=O)(=O)c2c(C)noc2C)c1 | 95.6%
10 | CN(C)S(=O)(=O)c1ccc(N2CCCC2)c(C(=O)NCc2ccccc2)c1 | 98.3%
11 | CC(=O)Oc1ccc(NC(=O)CCC2CCCCC2)c(C(=O)O)c1 | 93.2%
12 | CN1CCN(CC(=O)Nc2sc3c(c2C#N)CCC(C(C)(C)C)C3)CC1 (stereo not given) | 2.62% (active)
13 | O=C(CSc1nnc(Cc2ccccc2)n1-c1ccccc1)N1CCOCC1 | 109%
14 | Cc1ccc(NC(=O)CCN2CCc3ccccc3C2)cc1 | 94.5%
15 | COc1ccc(CC(=O)Nc2ccc(-c3nnc(-c4ccccc4)o3)cc2)cc1 | 105%
16 | Clc1cccc(N=C2NN=C(c3ccc4c(c3)OCCO4)CS2)c1 | 101%
17 | Cc1nc2ccccc2c(=O)n1CCCn1ccnc1 | 100%
18 | O=c1c2ccccc2nc(N/N=C/c2ccccc2)n1O | 99.1%
19 | O=C(c1ccccc1Oc1ccccc1)N1CCN(c2ccc(F)cc2)CC1 | 99.7%
20 | COc1ccc(CNCCCO)cc1OC | 95.2%

Row | Structure (SMILES) | viability
21 | CCOC(=O)CSc1nnc(CNC(=O)c2ccco2)n1-c1ccc(F)cc1 | 103%
22 | COc1cccc(NC(=O)CN(C)S(=O)(=O)c2ccc(C)cc2)c1 | 93.1%
23 | CC1=C/C(=N\OS(=O)(=O)c2ccccc2)C=CC1=O | 1.44% (active)
24 | CC1CCN(C(=O)c2cc3nc(C4CC4)cc(C(F)(F)F)n3n2)CC1 | 96.3%
25 | CC1=C(C(=O)Nc2ccccc2)C(c2ccco2)C(C#N)=C(SCC(N)=O)N1 (stereo not given) | 88.2%
26 | Cc1ccc(/C=N/NC(=O)C2=NNC(c3ccccc3)(c3ccccc3)C2)c(O)c1 | 19.2% (active)
27 | CCOC(=O)c1nnn(-c2nonc2-n2cccc2)c1CN1CCC(C(=O)OCC)CC1 | 95%
28 | COc1ccccc1NC1=NC2(CCCC2)N=C(N)N1 | 93%
29 | CCCCN(CCCC)C(=O)CCS(=O)(=O)c1ccc2c(c1)n(C)c(=O)c(=O)n2C | 96.8%
30 | COc1ccc(N2CCN(Cc3ccc(Br)s3)CC2)cc1 | 100%
31 | CC(=O)c1cccc(NC(=O)Nc2ccc(C)cc2)c1 | 109%
32 | CCCCNS(=O)(=O)c1ccc(S(=O)(=O)n2cnc3ccccc32)cc1 | 107%
33 | CCn1nnnc1SCC(=O)c1ccc(C)cc1C | 99.4%
34 | COc1ccccc1-c1nc(C#N)c(N2CCC(C(N)=O)CC2)o1 | 89.3%
35 | COc1ccc(C(=O)Nc2ccc3c(c2)OCO3)cc1OC | 100%
36 | Cc1ccc(C)c(NC2=NCC(=O)N2c2ccc3c(c2)OCCO3)c1 | 120%
37 | CC(=O)Oc1cc2c(C(=O)NCCN3CCOCC3)c(C)oc2c2ccccc12 | 8.08% (active)
38 | Cc1nc2ccc(C(=O)O)cc2[nH]1 | 104%
39 | CN(C)c1ccnc2sc3c(=O)n(-c4ccc(Cl)cc4)cnc3c12 | 102%
40 | Cc1nc(SCC(=O)Nc2cc(C)on2)c2c3c(sc2n1)CCCC3 | 94.8%

Row | Structure (SMILES) | viability
41 | O=C(NCCN1CCOCC1)c1c(F)c(F)c(F)c(F)c1F | 97.6%
42 | O=C(CC(O)(C(F)(F)F)C(F)(F)F)Nc1ccc(Cl)c(Cl)c1 | 22.4% (active)
43 | CC(OC(=O)CN1C(=O)C2CCCCC2C1=O)C(=O)Nc1ncc(Cl)cc1Cl (stereo not given) | 98.2%
44 | COc1ccc(N(CC(=O)NC2CCCCC2)C(=O)CNC(=O)c2ccco2)c(OC)c1 | 96.4%
45 | O=C(NCc1cccnc1)Nc1ccccc1F | 96.7%
46 | COc1ccc(NC(=O)/C(Cl)=C(/Cl)S(=O)Cc2ccc(C)cc2)cn1 (stereo not given) | 1.6% (active)
47 | CCCNC(=O)CN(Cc1ccccc1F)S(=O)(=O)c1ccc(C)cc1 | 105%
48 | Cc1cccc2nc(CSc3nc4[nH]ncc4c(=O)n3-c3cccc(Cl)c3)cc(=O)n12 | 68.1%
49 | CCOC(=O)c1ccc2c(c1)nc(C)n2CC | 103%
50 | CC1CN(S(=O)(=O)c2ccccc2)C(C)CN1S(=O)(=O)c1ccccc1 (stereo not given) | 93.9%
51 | CC1=CC(C)(C)Nc2ccc(OC(=O)CN3C(=O)C4CCCCC4C3=O)cc21 (stereo not given) | 39.7% (active)
52 | CCOC(=O)Nc1sc(C(=O)N(C)C)c(C)c1C(=O)OCC | 89.5%
53 | Cc1ccc(C)c(N2C(=O)CS/C2=N\NC(=O)c2ccccc2Cl)c1 | 101%
54 | COC(=O)c1cc2nc(-c3ccccc3)cc(C(F)(F)F)n2n1 | 97.7%
55 | COC(=O)c1ccccc1Sc1c(/C=N/OCc2ccc(Cl)cc2)c(C(F)(F)F)nn1C | 92.7%
56 | C=CCO/N=C(\C)c1c(O)c(C)c(-c2ccccc2)n(-c2ccccc2)c1=O | 99.4%
57 | CC1(C)NC(=O)N(CCCCSc2ccc(Cl)cc2)C1=O | 95%
58 | Oc1c(CN2CCN(c3ccc(F)cc3)CC2)cc(Cl)c2cccnc12 | 22.4% (active)
59 | CC(C)CCNc1nc(N2CCCC2)c2c(c1C#N)CCN(C)C2 | 30.8% (active)
60 | Cc1ccc(-n2c(SCC(=O)NCc3ccc4c(c3)OCO4)nnc2-c2cccnc2)c(C)c1 | 95.8%
